# Source: ChEMBL document CHEMBL4689842, “EUbOPEN Chemogenomics Library wave 1” (2021)
# Several values for one entry are separate records, joined by “and”; a condition that tells them apart may be missing. Identical values can stand only once.
# Test system: HEK-293T
# Test: Multiplex assay against HEK293T;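 on Population Tubulin-Different-Phenotype (%): share of the cells with healthy nuclei that show this phenotype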
# Format: toxicity, cell-based
# Conditions: human
# Summary of the method: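 With compound added, live cells were imaged on a CQ1 microscope at 37°C and 5% CO2; staining with Hoechst33342, BioTracker Green Microtubule Cytoskeleton Dye, MitoTracker Red and Annexin V Alexa Fluor 680 had been done at seeding. The CellPathfinder machine-learning gating scheme split cells into Hoechst high-intensity objects or normal cells, normal cells into healthy, pyknosed or fragmented nuclei, and pyknosed cells into mitotic or apoptotic. The tubulin, mitochondrial-mass and membrane-permeability phenotypes are per cents of healthy-nucleus cells.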
# [1] = 12 h, 1 µM, compound concentration 1 uM, replicate 1
# [2] = 12 h, 1 µM, compound concentration 1 uM, replicate 2
# [3] = 12 h, 10 µM, compound concentration 10 uM, replicate 1
# [4] = 12 h, 10 µM, compound concentration 10 uM, replicate 2
# [5] = 24 h, 1 µM, compound concentration 1 uM, replicate 1
# [6] = 24 h, 1 µM, compound concentration 1 uM, replicate 2
# [7] = 24 h, 10 µM, compound concentration 10 uM, replicate 1
# [8] = 24 h, 10 µM, compound concentration 10 uM, replicate 2
smiles,measurement,setting,value
CC[C@@]1(O)C(=O)OCc2c1cc1n(c2=O)Cc2cc3ccccc3nc2-1 [CAMPTOTHECIN],Population Apoptotic (%),[1],13% and 29% and 33%
same,Population Healthy Nuclei (%),[1],67% and 60% and 69%
same,Population Membrane Permeable-Phenotype (%),[1],5% and 3%
same,Population Mitochondria Different-Phenotype (%),[1],5% and 3%
same,Population Mitotic Cells (%),[1],86% and 70% and 66%
same,Population Normal (%),[1],94% and 66% and 79%
same,Population Tubulin-Different-Phenotype (%),[1],5% and 0% and 2%
same,Total Cell Count,[1],915 and 710 and 886
same,Population Healthy Nuclei (%),[2],94% and 77% and 79%
same,Population Membrane Permeable-Phenotype (%),[2],2% and 1%
same,Population Mitochondria Different-Phenotype (%),[2],19% and 9%
same,Population Mitotic Cells (%),[2],87% and 81% and 50%
same,Population Normal (%),[2],98% and 95% and 96%
same,Population Pyknosed Nuclei (%),[2],2% and 1% and 0%
same,Total Cell Count,[2],1821 and 1627 and 1427
same,Population Apoptotic (%),[3],16%
same,Population Fragmented Nuclei (%),[3],15%
same,Population Healthy Nuclei (%),[3],57%
same,Population Hoechst High Intensity Objects (%),[3],13%
same,Population Membrane Permeable-Phenotype (%),[3],3%
same,Population Mitochondria Different-Phenotype (%),[3],2%
same,Population Mitotic Cells (%),[3],83%
same,Population Normal (%),[3],86%
same,Population Pyknosed Nuclei (%),[3],26%
same,Population Tubulin-Different-Phenotype (%),[3],2%
same,Total Cell Count,[3],665
same,Population Apoptotic (%),[4],20%
same,Population Fragmented Nuclei (%),[4],3%
same,Population Healthy Nuclei (%),[4],93%
same,Population Hoechst High Intensity Objects (%),[4],2%
same,Population Membrane Permeable-Phenotype (%),[4],2%
same,Population Mitochondria Different-Phenotype (%),[4],14%
same,Population Mitotic Cells (%),[4],80%
same,Population Normal (%),[4],97%
same,Population Pyknosed Nuclei (%),[4],3%
same,Population Tubulin-Different-Phenotype (%),[4],9%
same,Total Cell Count,[4],1781
same,Population Apoptotic (%),[5],26% and 33% and 22%
same,Population Healthy Nuclei (%),[5],68% and 76% and 85%
same,Population Membrane Permeable-Phenotype (%),[5],7% and 5% and 4%
same,Population Mitochondria Different-Phenotype (%),[5],3% and 4% and 5%
same,Population Mitotic Cells (%),[5],73% and 66% and 77%
same,Population Normal (%),[5],69% and 81% and 96%
same,Population Pyknosed Nuclei (%),[5],5% and 2% and 10%
same,Population Tubulin-Different-Phenotype (%),[5],5% and 6%
same,Total Cell Count,[5],653 and 837 and 854
same,Population Fragmented Nuclei (%),[6],18% and 8%
same,Population Healthy Nuclei (%),[6],81% and 78% and 90%
same,Population Hoechst High Intensity Objects (%),[6],5%
same,Population Membrane Permeable-Phenotype (%),[6],2% and 1%
same,Population Mitochondria Different-Phenotype (%),[6],6% and 8% and 7%
same,Population Mitotic Cells (%),[6],100% and 62%
same,Population Normal (%),[6],94%
same,Population Pyknosed Nuclei (%),[6],0%
same,Population Tubulin-Different-Phenotype (%),[6],8% and 13%
same,Total Cell Count,[6],1448 and 1582 and 1694
same,Population Apoptotic (%),[7],23%
same,Population Fragmented Nuclei (%),[7],11%
same,Population Healthy Nuclei (%),[7],73%
same,Population Hoechst High Intensity Objects (%),[7],8%
same,Population Membrane Permeable-Phenotype (%),[7],4%
same,Population Mitochondria Different-Phenotype (%),[7],2%
same,Population Mitotic Cells (%),[7],76%
same,Population Normal (%),[7],92%
same,Population Pyknosed Nuclei (%),[7],15%
same,Population Tubulin-Different-Phenotype (%),[7],3%
same,Total Cell Count,[7],575
same,Population Apoptotic (%),[8],44%
same,Population Fragmented Nuclei (%),[8],8%
same,Population Healthy Nuclei (%),[8],90%
same,Population Hoechst High Intensity Objects (%),[8],4%
same,Population Membrane Permeable-Phenotype (%),[8],0%
same,Population Mitochondria Different-Phenotype (%),[8],4%
same,Population Mitotic Cells (%),[8],55%
same,Population Normal (%),[8],95%
same,Population Pyknosed Nuclei (%),[8],0%
same,Population Tubulin-Different-Phenotype (%),[8],5%
same,Total Cell Count,[8],1706
